Test results: ChEMBL document CHEMBL2093137, “WHO-TDR NTD Screening”
≈ marks a conversion by molar mass, not a printed value. Values belong to the compound of their own block, whether it stands above or below them.

Assays:
[1] = test system: Trypanosoma brucei brucei; assay: WHO-TDR: Human African Trypanosomiasis (HAT); type: functional, organism-based; conditions: Squib-427
In short: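 Screening used a 10,000-compound diverse library supplied by Life Chemicals and filtered for drug-likeness and reactive groups. Whole bloodstream-form parasites of Trypanosoma brucei Squib 427 strain were assayed according to previously published standard procedures, with reference drugs as positive controls. The reported measure is IC50, reflecting antiparasitic potency.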

[2] = test system: Trypanosoma cruzi; assay: WHO-TDR: Chagas disease; type: functional, organism-based, Homo sapiens; conditions: MRC5
In short: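 Whole-organism screen of a 10,000-compound diverse library from Life Chemicals, filtered for drug-likeness and reactive groups, against intracellular amastigotes of Trypanosoma cruzi Tulahuen CL2 beta-galactosidase strain grown in MRC-5SV2 human lung fibroblast host cells. The assay followed previously published standard procedures, with a reference drug as positive control. Antiparasitic potency is reported as IC50.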

[3] = WHO-TDR: Cytotoxicity; type: toxicity, cell-based; conditions: human, MRC5 cells
[4] = test system: Brugia malayi; assay: WHO-TDR: Lymphatic Filariasis; type: functional; set-up: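 tested at 10 µM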
In short: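 A diverse library of 10,000 compounds from Life Chemicals was screened against Brugia malayi microfilariae in a whole-organism assay. The library had been filtered for drug-likeness and reactive groups. Activity is given as percent inhibition and as IC50.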

[5] = test system: Leishmania infantum; assay: WHO-TDR: Leishmaniasis; type: functional, organism-based, Mus musculus; conditions: Macrophage
In short: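 The screened collection came from Life Chemicals: 10,000 diverse compounds selected after filtering for drug-likeness and reactive groups. Each was tested in a whole-organism assay against Leishmania infantum MHOM/MA(BE)/67 amastigotes inside murine peritoneal macrophages, using previously published standard procedures and a reference drug as positive control. Results are IC50 values for antiparasitic potency.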

[6] = test system: Onchocerca lienalis; assay: WHO-TDR: Onchocerciasis; type: functional; set-up: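 at 12.5 µM on microfilariae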
In short: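 A diverse library of 10,000 compounds from Life Chemicals, filtered for drug-likeness and reactive groups, was screened against whole microfilariae of Onchocerca ochengi or Onchocerca lienalis. These animal pathogens served as stand-ins for the human parasite. Activity is given as percent inhibition and as IC50.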

[7] = test system: Schistosoma mansoni; assay: WHO-TDR: Schistosomiasis; type: functional; set-up: concentration or dose not given beside the values
In short: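 A diverse library of 10,000 compounds from Life Chemicals, filtered for drug-likeness and reactive groups, was screened against whole larval and/or adult Schistosoma mansoni worms of the Puerto Rican strain. Previously published standard procedures were followed, with a reference drug as positive control. Activity is given as percent inhibition and as IC50.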

[8] = test system: Plasmodium falciparum K1; assay: WHO-TDR: Malaria; type: functional, organism-based, Homo sapiens; conditions: Erythrocyte
In short: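 This whole-organism screen covered 10,000 drug-likeness-filtered and reactive-group-filtered compounds from Life Chemicals. The target was the Plasmodium falciparum K1 strain in human red blood cells, and the readout was antiplasmodial IC50.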

Structure (SMILES): CCCc1cc(=O)n(CC(=O)Nc2ccc(C)cc2)c(-n2nc(C)cc2C)n1
IC50 [1]: 6.35 µg/mL (≈ 16.7 µM)
IC50 [2]: 0.764 µg/mL (≈ 2.01 µM)
IC50 [3]: 10.5 µg/mL (≈ 27.6 µM)
% Inhibition [4]: 0%
IC50 [5]: > 11.4 µg/mL
% Inhibition [6]: 27.7%
% Inhibition [7]: 0%
IC50 [8]: > 11.4 µg/mL

Structure (SMILES): COc1ccc(C)c2sc(N(CCCN(C)C)C(=O)c3ccccc3SC)nc12
IC50 [1]: 0.432 µg/mL (≈ 1.01 µM)
IC50 [2]: 5.29 µg/mL (≈ 12.3 µM)
IC50 [3]: 4.42 µg/mL (≈ 10.3 µM)
% Inhibition [4]: 0%
IC50 [5]: 4.53 µg/mL (≈ 10.5 µM)
% Inhibition [6]: 13.3%
% Inhibition [7]: 0%
IC50 [8]: 0.506 µg/mL (≈ 1.18 µM)

Structure (SMILES): COc1ccc(OC)c(-c2csc(NC(=O)Cc3ccc(SC)cc3)n2)c1
IC50 [1]: 3.52 µg/mL (≈ 8.79 µM)
IC50 [2]: 0.663 µg/mL (≈ 1.66 µM)
IC50 [3]: > 12 µg/mL
% Inhibition [4]: 0%
IC50 [5]: > 12 µg/mL
% Inhibition [6]: 11.35%
% Inhibition [7]: 0%
IC50 [8]: 3.55 µg/mL (≈ 8.87 µM)

Structure (SMILES): COc1ccc(-c2ccc(OCCNS(=O)(=O)c3ccc(Cl)s3)nn2)cc1
IC50 [1]: > 12.8 µg/mL
IC50 [2]: 0.788 µg/mL (≈ 1.85 µM)
IC50 [3]: 5.41 µg/mL (≈ 12.7 µM)
% Inhibition [4]: 0%
IC50 [5]: > 12.8 µg/mL
% Inhibition [6]: 33.3%
% Inhibition [7]: 0%
IC50 [8]: > 12.8 µg/mL

Structure (SMILES): Cc1cccc(-c2nc(CCNC(=O)c3ccco3)cs2)c1
IC50 [1]: 0.307 µg/mL (≈ 0.983 µM)
IC50 [2]: 2.46 µg/mL (≈ 7.87 µM)
IC50 [3]: 4.35 µg/mL (≈ 13.9 µM)
% Inhibition [4]: 0%
IC50 [5]: 3.95 µg/mL (≈ 12.7 µM)
% Inhibition [6]: 0%
% Inhibition [7]: 0%
IC50 [8]: 6.12 µg/mL (≈ 19.6 µM)

Structure (SMILES): Cc1ccc2sc(N(Cc3cccnc3)C(=O)CSc3ccccc3)nc2c1C
IC50 [1]: > 12.6 µg/mL
IC50 [2]: 0.938 µg/mL (≈ 2.24 µM)
IC50 [3]: > 12.6 µg/mL
% Inhibition [4]: 0%
IC50 [5]: > 12.6 µg/mL
% Inhibition [6]: 0%
% Inhibition [7]: 0%
IC50 [8]: > 12.6 µg/mL

Structure (SMILES): C=CCn1/c(=N\C(=O)Cc2ccc(S(C)(=O)=O)cc2)sc2c(OC)ccc(OC)c21
IC50 [1]: 0.462 µg/mL (≈ 1.03 µM)
IC50 [2]: 4.07 µg/mL (≈ 9.11 µM)
IC50 [3]: 13.2 µg/mL (≈ 29.6 µM)
% Inhibition [4]: 0%
IC50 [5]: 4.34 µg/mL (≈ 9.71 µM)
% Inhibition [6]: 13.3%
% Inhibition [7]: 0%
IC50 [8]: 11.2 µg/mL (≈ 25.1 µM)

Structure (SMILES): Cc1ccccc1Cn1cc(C(=O)Nc2cccc(Br)c2)ccc1=O
IC50 [1]: 3.86 µg/mL (≈ 9.71 µM)
IC50 [2]: 0.553 µg/mL (≈ 1.39 µM)
IC50 [3]: 9.51 µg/mL (≈ 23.9 µM)
% Inhibition [4]: 0%
IC50 [5]: > 11.9 µg/mL
% Inhibition [6]: 26.7%
% Inhibition [7]: 0%
IC50 [8]: > 11.9 µg/mL

Structure (SMILES): CCN(C1CCCCC1)S(=O)(=O)c1ccc(C(=O)Nc2nc(-c3ccccn3)cs2)cc1
IC50 [1]: 11.7 µg/mL (≈ 24.8 µM)
IC50 [2]: 0.459 µg/mL (≈ 0.975 µM)
IC50 [3]: 5.19 µg/mL (≈ 11 µM)
% Inhibition [4]: 0%
IC50 [5]: 4.57 µg/mL (≈ 9.71 µM)
% Inhibition [6]: 80%
% Inhibition [7]: 0%
IC50 [8]: > 14.1 µg/mL

Structure (SMILES): CCS(=O)(=O)c1cccc(C(=O)Nc2nc3c(s2)CSc2ccccc2-3)c1
IC50 [1]: 0.395 µg/mL (≈ 0.948 µM)
IC50 [2]: 0.412 µg/mL (≈ 0.989 µM)
IC50 [3]: 4 µg/mL (≈ 9.6 µM)
% Inhibition [4]: 0%
IC50 [5]: 0.405 µg/mL (≈ 0.972 µM)
% Inhibition [6]: 46.7%
% Inhibition [7]: 75%
IC50 [8]: > 12.5 µg/mL

Continued, in another order:

IC50 [1]: 0.35 µg/mL (≈ 0.958 µM)
IC50 [5]: 0.39 µg/mL (≈ 1.07 µM)
IC50 [8]: 1.74 µg/mL (≈ 4.76 µM)
Structure (SMILES): CN(C)CCCN(C(=O)/C=C/c1ccccc1)c1nc2ccccc2s1
IC50 [2]: 0.406 µg/mL (≈ 1.11 µM)
IC50 [3]: 3.81 µg/mL (≈ 10.4 µM)
% Inhibition [4]: 0%
% Inhibition [6]: 25.05%
% Inhibition [7]: 100%

IC50 [1]: 0.308 µg/mL (≈ 0.983 µM)
IC50 [5]: > 9.4 µg/mL
IC50 [8]: 2.97 µg/mL (≈ 9.49 µM)
Structure (SMILES): O=C(Cc1ccc(F)cc1)Nc1nc(-c2ccccn2)cs1
IC50 [2]: 0.334 µg/mL (≈ 1.07 µM)
IC50 [3]: > 9.4 µg/mL
% Inhibition [4]: 0%
% Inhibition [6]: 23.33%
% Inhibition [7]: 0%

IC50 [1]: > 11.5 µg/mL
IC50 [5]: 1.09 µg/mL (≈ 2.85 µM)
IC50 [8]: > 11.5 µg/mL
Structure (SMILES): COc1ccc(-c2ccc(NS(=O)(=O)c3ccc(Cl)s3)cc2)nn1
IC50 [2]: > 11.5 µg/mL
IC50 [3]: > 11.5 µg/mL
% Inhibition [4]: 16.67%
% Inhibition [6]: 0%
% Inhibition [7]: 0%

IC50 [1]: 4.22 µg/mL (≈ 9.49 µM)
IC50 [5]: > 13.3 µg/mL
IC50 [8]: 6.65 µg/mL (≈ 15 µM)
Structure (SMILES): CN(Cc1ccco1)S(=O)(=O)c1ccc(C(=O)Nc2nnc(-c3cccs3)o2)cc1
IC50 [2]: 0.456 µg/mL (≈ 1.03 µM)
IC50 [3]: 2.5 µg/mL (≈ 5.62 µM)
% Inhibition [4]: 0%
% Inhibition [6]: 0%
% Inhibition [7]: 0%

IC50 [1]: 4.36 µg/mL (≈ 9.71 µM)
IC50 [5]: > 13.5 µg/mL
IC50 [8]: 6 µg/mL (≈ 13.4 µM)
Structure (SMILES): O=C(CCCS(=O)(=O)c1ccc(F)cc1)Nc1nc2c(s1)CSc1ccccc1-2
IC50 [2]: 5.29 µg/mL (≈ 11.8 µM)
IC50 [3]: > 13.5 µg/mL
% Inhibition [4]: 0%
% Inhibition [6]: 66.33%
% Inhibition [7]: 100%

IC50 [1]: 4.24 µg/mL (≈ 9.6 µM)
IC50 [5]: > 13.2 µg/mL
IC50 [8]: > 13.2 µg/mL
Structure (SMILES): CCOc1ccc(-c2ccc(OCCNS(=O)(=O)c3cc(C)c(C)cc3C)nn2)cc1
IC50 [2]: 0.752 µg/mL (≈ 1.7 µM)
IC50 [3]: > 13.2 µg/mL
% Inhibition [4]: 0%
% Inhibition [6]: 13.3%
% Inhibition [7]: 0%

IC50 [1]: 0.422 µg/mL (≈ 1.03 µM)
IC50 [5]: 4.32 µg/mL (≈ 10.6 µM)
IC50 [8]: 1.19 µg/mL (≈ 2.91 µM)
Structure (SMILES): COc1ccc(Nc2nc(Nc3ccccc3OC)nc(N3CCOCC3)n2)cc1
IC50 [2]: 3.98 µg/mL (≈ 9.74 µM)
IC50 [3]: 2.08 µg/mL (≈ 5.1 µM)
% Inhibition [4]: 0%
% Inhibition [6]: 0%
% Inhibition [7]: 0%

IC50 [1]: 4.37 µg/mL (≈ 10.6 µM)
IC50 [5]: 1.98 µg/mL (≈ 4.79 µM)
IC50 [8]: 10.5 µg/mL (≈ 25.3 µM)
Structure (SMILES): O=C(/C=C/c1cccs1)N(CCCN1CCOCC1)c1nc2ccccc2s1
IC50 [2]: 4.43 µg/mL (≈ 10.7 µM)
IC50 [3]: > 13.5 µg/mL
% Inhibition [4]: 0%
% Inhibition [6]: 16.32%
% Inhibition [7]: 0%

IC50 [1]: 10.1 µg/mL (≈ 20.6 µM)
IC50 [5]: > 14.7 µg/mL
IC50 [8]: > 14.7 µg/mL
Structure (SMILES): Cc1ccc(-c2nnc(NC(=O)c3ccc(S(=O)(=O)N4CCc5ccccc5C4)cc3)o2)cc1C
IC50 [2]: 0.538 µg/mL (≈ 1.1 µM)
IC50 [3]: 8.86 µg/mL (≈ 18.1 µM)
% Inhibition [4]: 0%
% Inhibition [6]: 0%
% Inhibition [7]: 0%

IC50 [1]: > 10.5 µg/mL
IC50 [5]: > 10.5 µg/mL
IC50 [8]: 3.18 µg/mL (≈ 9.13 µM)
Structure (SMILES): CCCn1/c(=N/C(=O)C2=COCCO2)sc2c(C)ccc(OC)c21
IC50 [2]: 0.89 µg/mL (≈ 2.55 µM)
IC50 [3]: > 10.5 µg/mL
% Inhibition [4]: 0%
% Inhibition [6]: 20%
% Inhibition [7]: 0%

IC50 [1]: 4.55 µg/mL (≈ 9.71 µM)
IC50 [5]: 9.57 µg/mL (≈ 20.4 µM)
IC50 [8]: 10.2 µg/mL (≈ 21.8 µM)
Structure (SMILES): COc1ccccc1-c1nnc(NC(=O)c2ccc(S(=O)(=O)N(C)Cc3ccco3)cc2)o1
IC50 [2]: 0.511 µg/mL (≈ 1.09 µM)
IC50 [3]: 5.89 µg/mL (≈ 12.6 µM)
% Inhibition [4]: 0%
% Inhibition [6]: 0%
% Inhibition [7]: 0%

IC50 [1]: > 13 µg/mL
IC50 [5]: > 13 µg/mL
IC50 [8]: > 13 µg/mL
Structure (SMILES): O=C(Nc1nc(-c2ccccn2)cs1)C1CCN(S(=O)(=O)c2cccs2)CC1
IC50 [2]: 0.434 µg/mL (≈ 0.999 µM)
IC50 [3]: > 13 µg/mL
% Inhibition [4]: 0%
% Inhibition [6]: 9.31%
% Inhibition [7]: 0%
